Laboratory results published in ChEMBL document CHEMBL3297651, “Plumbagin downregulates Wnt signaling independent of p53 in human colorectal cancer cells” (J Nat Prod, 2014).
pIC50: −log10 of the molar value. Calls of active or inactive are those of the source. The calls are words filed in the database; no cut-off is given here.

Assays:
SW480 [1] = experiment: Cytotoxicity against human SW480 cells assessed as cell viability after 24 hrs by MTT assay; assay type: functional, cell-based
Procedure, shortened: (§1)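 Cells seeded at 5000/well in 96-well plates, adhered overnight, then exposed to compound for 24 or 48 h (0−20 μM for SW480/SW620; 0−30 μM for HCT116 p53+/+ and p53−/−). MTT (5 mg/mL) added for 3.5 h, formazan dissolved in DMSO, OD read at 570 nm with 655 nm reference. Means ± SE from three independent experiments; IC50 derived from viability curves.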

SW480 [2] = experiment: Cytotoxicity against human SW480 cells assessed as cell viability after 48 hrs by MTT assay; assay type: functional, cell-based; procedure, shortened: as §1
SW-620 [3] = experiment: Cytotoxicity against human SW620 cells assessed as cell viability after 24 hrs by MTT assay; assay type: functional, cell-based; procedure, shortened: as §1
SW-620 [4] = experiment: Cytotoxicity against human SW620 cells assessed as cell viability after 48 hrs by MTT assay; assay type: functional, cell-based; procedure, shortened: as §1
SW-620 [5] = experiment: Inhibition of proto-oncogene protein Wnt/beta-catenin in human SW620 cells assessed as downregulation of TCF/LEF promoter transcriptional activity after 24 hrs by TOPFlash luciferase reporter gene assay; assay type: cell-based
Procedure, shortened: (§2)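 3 × 10^4 cells/well transfected with TOPFlash or FOPFlash plus Renilla plasmids (200 ng) by lipofectin in serum- and antibiotic-free DMEM. After 6 h, compound added in complete DMEM for 24 h (SW620 1−3 μM; HCT116 lines 5 and 10 μM), DMSO control. Dual luciferase read by photon counting, firefly normalized to Renilla; means ± SE, three independent experiments, Student t-test.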

SW-620 [6] = experiment: Inhibition of proto-oncogene protein Wnt/beta-catenin in human SW620 cells assessed as downregulation of mutant TCF/LEF promoter transcriptional activity at 1 to 3 uM after 24 hrs by FOPFlash luciferase reporter gene assay; assay type: cell-based; procedure, shortened: as §2
SW480 [7] = experiment: Inhibition of proto-oncogene protein Wnt/beta-catenin in human SW480 cells assessed as downregulation of TCF/LEF promoter transcriptional activity after 24 hrs by TOPFlash luciferase reporter gene assay; assay type: cell-based
SW480 [8] = experiment: Inhibition of proto-oncogene protein Wnt/beta-catenin in human SW480 cells assessed as downregulation of mutant TCF/LEF promoter transcriptional activity at 1 to 3 uM after 24 hrs by FOPFlash luciferase reporter gene assay; assay type: cell-based
SW-620 [9] = experiment: Inhibition of proto-oncogene protein Wnt in human SW620 cells assessed as downregulation of beta-catenin protein expression at 6 uM after 24 hrs by Western blot analysis; assay type: cell-based
Procedure, shortened: (§3)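 10^6 cells/well in six-well plates treated 24 h with compound (6 μM SW620; 10 μM HCT116 lines) or DMSO control. Lysed 1 h on ice in Tris/NaCl/Triton/deoxycholate buffer with phosphatase and protease inhibitors; 50−75 μg protein on 8−10% SDS-PAGE, PVDF, primary antibodies 1:1000 overnight 4 °C, HRP secondaries 1:10 000, chemiluminescence; β-actin loading control; three independent experiments.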

SW-620 [10] = experiment: Inhibition of proto-oncogene protein Wnt in human SW620 cells assessed as downregulation of p300 protein expression at 6 uM after 24 hrs by Western blot analysis; assay type: cell-based; procedure, shortened: as §3
SW-620 [11] = experiment: Inhibition of proto-oncogene protein Wnt in human SW620 cells assessed as downregulation of TCF7L2 protein expression at 6 uM after 24 hrs by Western blot analysis; assay type: cell-based; procedure, shortened: as §3
SW-620 [12] = experiment: Inhibition of proto-oncogene protein Wnt in human SW620 cells assessed as downregulation of Bcl9l protein expression at 6 uM after 24 hrs by Western blot analysis; assay type: cell-based; procedure, shortened: as §3
SW480 [13] = experiment: Inhibition of proto-oncogene protein Wnt in human SW480 cells assessed as downregulation of beta-catenin protein expression at 6 to 10 uM after 24 hrs by Western blot analysis; assay type: cell-based
SW480 [14] = experiment: Inhibition of proto-oncogene protein Wnt in human SW480 cells assessed as downregulation of p300 protein expression at 6 to 10 uM after 24 hrs by Western blot analysis; assay type: cell-based
SW480 [15] = experiment: Inhibition of proto-oncogene protein Wnt in human SW480 cells assessed as downregulation of TCF7L2 protein expression at 6 to 10 uM after 24 hrs by Western blot analysis; assay type: cell-based
SW480 [16] = experiment: Inhibition of proto-oncogene protein Wnt in human SW480 cells assessed as downregulation of Bcl9l protein expression at 6 to 10 uM after 24 hrs by Western blot analysis; assay type: cell-based
SW-620 [17] = experiment: Inhibition of proto-oncogene protein Wnt/beta-catenin in human SW620 cells assessed as downregulation of c-Myc protein expression at 6 uM after 24 hrs by Western blot analysis relative to control; assay type: cell-based; procedure, shortened: as §3
SW-620 [18] = experiment: Inhibition of proto-oncogene protein Wnt/beta-catenin in human SW620 cells assessed as downregulation of cyclin D1 protein expression at 6 uM after 24 hrs by Western blot analysis relative to control; assay type: cell-based; procedure, shortened: as §3
SW-620 [19] = experiment: Inhibition of proto-oncogene protein Wnt/beta-catenin in human SW620 cells assessed as downregulation of vimentin protein expression at 6 uM after 24 hrs by Western blot analysis relative to control; assay type: cell-based; procedure, shortened: as §3
HCT-116 [20] = experiment: Cytotoxicity against human HCT116 cells expressing p53 assessed as cell viability after 24 hrs by MTT assay; assay type: functional, cell-based; details: HCT-116, 24 h; procedure, shortened: as §1
HCT-116 [21] = experiment: Cytotoxicity against p53-deficient human HCT116 cells assessed as cell viability after 24 hrs by MTT assay; assay type: functional, cell-based; details: HCT-116, 24 h; procedure, shortened: as §1
HCT-116 [22] = experiment: Inhibition of proto-oncogene protein Wnt/beta-catenin in human HCT116 cells expressing p53 assessed as downregulation of TCF/LEF promoter transcriptional activity at 5 to 10 uM after 24 hrs by TOPFlash/FOPFlash luciferase reporter gene assay; assay type: cell-based; procedure, shortened: as §2
HCT-116 [23] = experiment: Inhibition of proto-oncogene protein Wnt/beta-catenin in p53-deficient human HCT116 cells assessed as downregulation of TCF/LEF promoter transcriptional activity at 5 to 10 uM after 24 hrs by TOPFlash/FOPFlash luciferase reporter gene assay; assay type: cell-based; procedure, shortened: as §2
HCT-116 [24] = experiment: Inhibition of proto-oncogene protein Wnt in human HCT116 cells expressing p53 assessed as downregulation of beta-catenin protein expression at 10 uM after 24 hrs by Western blot analysis relative to control; assay type: cell-based; procedure, shortened: as §3
HCT-116 [25] = experiment: Inhibition of proto-oncogene protein Wnt in p53-deficient human HCT116 cells assessed as downregulation of beta-catenin protein expression at 10 uM after 24 hrs by Western blot analysis relative to control; assay type: cell-based; procedure, shortened: as §3
SW-620 [26] = experiment: Upregulation of HBP1 protein expression in human SW620 cells at 6 uM after 24 hrs by Western blot analysis relative to control; assay type: functional; procedure, shortened: as §3
HCT-116 [27] = experiment: Upregulation of HBP1 protein expression in human HCT116 cells expressing p53 at 10 uM after 24 hrs by Western blot analysis; assay type: functional, cell-based; procedure, shortened: as §3
HCT-116 [28] = experiment: Upregulation of HBP1 protein expression in p53-deficient human HCT116 cells at 10 uM after 24 hrs by Western blot analysis; assay type: functional, cell-based; procedure, shortened: as §3

CC1=CC(=O)c2c(O)cccc2C1=O [PLUMBAGIN]
Activity (SW480 [1]): Dose-dependent effect | pIC50 (SW480 [1]; SW480, 24 h): 4.92 | Activity (SW480 [2]): Dose-dependent effect | pIC50 (SW480 [2]; SW480, 48 h): 5.14 | Activity (SW-620 [3]): Dose-dependent effect | pIC50 (SW-620 [3]; SW-620, 24 h): 5.11 | Activity (SW-620 [4]): Dose-dependent effect | pIC50 (SW-620 [4]; SW-620, 48 h): 5.13 | inhibition (SW-620 [5]): Dose-dependent effect | inhibition (SW-620 [6]): inactive | inhibition (SW480 [7]): Dose-dependent effect | inhibition (SW480 [8]): inactive | inhibition (SW-620 [9]): Active | inhibition (SW-620 [10]): Active | inhibition (SW-620 [11]): Active | inhibition (SW-620 [12]): Active | inhibition (SW480 [13]): Active | inhibition (SW480 [14]): Active | inhibition (SW480 [15]): Active | inhibition (SW480 [16]): Active | inhibition (SW-620 [17]): 50% | inhibition (SW-620 [18]): 50% | inhibition (SW-620 [19]): 50% | pIC50 (HCT-116 [20]): 4.70 | pIC50 (HCT-116 [21]): 4.70 | inhibition (HCT-116 [22]): Active | inhibition (HCT-116 [23]): Active | inhibition (HCT-116 [24]): 33% | inhibition (HCT-116 [25]): 20% | fold change (FC) (SW-620 [26]): 1.68 | Activity (HCT-116 [27]): Active | Activity (HCT-116 [28]): Active
